# Screening data deposited in PubChem by several laboratories.
# An excerpt weighted towards active compounds, which were near 2.2% of everything screened.
# Neddyl block – inhibitors of human cullin neddylation; P61081+Q13564; TR-FRET cullin neddylation, biochemical; inhibition, % at 25 µM; hit rate 0.58% among 360,000; in the data active means inhibition above about 36%
# HKDC1 inh – HKDC1 (human) hexokinase inhibition | hit rate 0.16% among 340,000 | recombinant HKDC1, G6PDH/diaphorase resazurin coupled fluorescence | AID 493160 | inhibition, % at 20 µM;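 active means inhibition above about 35% when tested at 20 µM, limit read from the data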;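 further: plate controls were DMSO wells with enzyme for no effect and DMSO wells lacking enzyme for full effect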
#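 Test system: Recombinant HKDC1 (HK5) hexokinase enzyme, produced in-house | Input: HKDC1 at 5 µg/mL | Buffer or medium: Tris pH 8.0 buffer with MgCl2, Tween-20, BSA, BME | Schedule: 90 min reaction incubation at room temperature, dark | Technique: Resazurin-to-resorufin fluorescence via G6PDH and diaphorase coupling, 525/613 nm | Controls: DMSO wells with and without enzyme mix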
# PfGluPho inh – PfG6PD (Plasmodium falciparum) enzyme inhibition; AID 504690; hit rate 0.78% among 350,000; PfGluPho enzyme, NADPH resazurin-diaphorase fluorescence; inhibition, % at 20 µM;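 active means inhibition reaching at least a set limit at 20 µM in the primary screen, cut at about 59% in these data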;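 further: 0% = DMSO wells with substrate and 100% = DMSO wells lacking glucose-6-phosphate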
# PfM18AAP inh-1 – blocks P. falciparum M18 aspartyl aminopeptidase. recombinant PfM18AAP, H-Glu-NHMec fluorogenic cleavage. inhibition, % at 7.35 µM. hit rate 1.2% among 290,000;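 active means inhibition above the campaign mean inhibition over all tested compounds plus 3 SD, cut at about 28% in these data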;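 further: 0% = plate median of test compound wells and 100% = 2 mM ZnCl2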
# PfM18AAP inh-2 – PfM18AAP inhibition, confirmation; inhibition, % at 7.35 µM; AID 2170; recombinant PfM18AAP, H-Glu-NHMec fluorogenic cleavage; shares compounds with PfM18AAP inh-1; hit rate 28% among 2,400;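 active means mean inhibition over replicate wells above the hit cutoff set for the earlier primary screen, cut at about 29% in these data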;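 further: 0% = median of test compound wells and 100% = 2 mM ZnCl2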
# CTSL1 counter – counter-screen for PFM18AAP inhibitors: confirmation of human cathepsin L inhibitors; shares compounds with PfM18AAP inh-1; purified cathepsin L1, Z-Leu-Arg-MCA fluorescence; inhibition, % at 5.96 µM; 2,400 tested, under 10 active; AID 2178;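 active means average inhibition across replicates above the hit cutoff set in the earlier primary screen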;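 further: 0% = median of test compound wells and 100% = Z-Phe-Ala-diazomethylketone 1 µM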
# The depositor's hits bear a star; . = not tested or not shown.
SMILES,Neddyl block,HKDC1 inh,PfGluPho inh,PfM18AAP inh-1,others
C(#CCN1CCOCC1)COC/C=C/c1ccccc1,10.5,-1.0,-2.3,31.3*,
N/C(=N\N=C\c1ccc(O)cc1O)N[N+](=O)[O-],-13.9,-2.8,-12.2,43.6*,PfM18AAP inh-2=64.7*;CTSL1 counter=3.7
COc1cc2c(cc1OC)-c1c3c(cc4c1[C@@H](C2)N(C)CC4)OCO3,-55.5,21.4,45.9,7.9,
O=C(N/N=C/c1c(O)n(Cc2ccc(F)cc2)c(=O)[nH]c1=O)c1ccccc1O,31.9,-11.9,-36.7,16.9,
Nc1cccc(SC2CC(=O)N(c3ccc(Cl)cc3C(=O)c3ccccc3)C2=O)c1 (stereo not given),0.8,.,17.7,.,
COC(=O)c1nc(-c2ccc3c(n2)C(=O)C(N)=C(OC)C3=O)c(N)c(-c2ccc(OC)c(OC)c2O)c1C,-43.9,21.9,52.9,31.8*,
COc1cc2c(cc1OC)C13CCN4CC5=CCOC(CC(=O)O)C(C5CC41)C3N2 (stereo not given),0.6,3.6,46.1,.,
CCCc1cc(=O)oc2cc(OCC(=O)N3CCN(Cc4ccc5c(c4)OCO5)CC3)ccc12,25.0,7.6,-7.5,-1.9,
COc1ccc(N2C(=O)NC(=O)/C(=C\c3ccc([N+](=O)[O-])s3)C2=O)cc1,-32.7,5.5,63.1*,-1.6,
COc1ccccc1/C=N/N=C(/N)N[N+](=O)[O-],-10.8,-7.3,4.9,9.8,
COc1cc(/C=C/[N+](=O)[O-])ccc1O,-7.4,15.2,40.7,29.1*,
O=C(NC1CCCCC1)Oc1cc2oc(=O)sc2cc1Cl,9.6,-5.4,38.9,31.2*,
O=C1NC(=O)N(Cc2ccc(F)cc2)C(=O)/C1=C\c1ccc([N+](=O)[O-])s1,-20.0,12.0,71.2*,-9.8,
CC(=Nc1ccccc1N)c1c(O)n(C)c(=O)n(C)c1=O,1.2,-4.0,4.6,-4.8,
COc1cc(C=C2C(=O)NC(=O)NC2=O)ccc1OCc1ccc([N+](=O)[O-])cc1,-34.5,7.3,37.4,0.9,
O=C1NC(=S)N(c2ccccc2)C(=O)/C1=C/c1ccco1,-16.1,67.6*,18.7,12.7,
CCN(CC)c1ccc(/C=C/[N+](=O)[O-])cc1,-2.3,9.6,3.9,23.4,
C=CCn1c(O)c(C(C)=Nc2ccc(N(CC)CC)cc2)c(=O)[nH]c1=O,-12.0,-5.1,20.1,29.4*,
COC1=C(C)C(=O)C2=C(C1=O)C(CO)N1C(C#N)C3CC4C(C1C2N1CCOC41)N3C (stereo not given),8.5,32.3,84.2*,.,
O=C(O)c1cc[c]([Hg][Cl])cc1,-2.9,3.9,121.8*,.,
C=CCn1c(O)c(C(C)=Nc2ccc(N(C)C)cc2)c(=O)[nH]c1=O,-8.4,2.3,9.5,30.5*,
COC(=O)C1=C(c2ccc(OC(F)(F)F)cc2)C[C@@H]2CC[C@H]1N2C(=O)NCCOc1ccc(OC)cc1,-17.2,0.8,19.7,.,
Cc1cc(OCC(=O)N2CCC(C(=O)O)CC2)c2c3c(c(=O)oc2c1)CCC3,.,3.6,12.8,-4.6,
NC(=S)c1cn(C2OC(CO)C(O)C2O)c2ncnc(N)c12 (stereo not given),-4.1,-3.0,15.9,39.7*,
C=CCn1c(O)c(C(CC)=Nc2ccc(NC(C)=O)cc2)c(=O)[nH]c1=O,2.2,-1.3,-8.6,13.0,
SMILES,Neddyl block,HKDC1 inh,PfGluPho inh,PfM18AAP inh-1,others
COC(=O)C1=C(c2cccc(C#N)c2)C[C@@H]2CC[C@H]1N2C(=O)NC1CC1,-13.9,-7.3,-17.3,.,
Oc1ccc2c3c1O[C@H]1[C@@H](O)CC[C@@]4(O)[C@@H](C2)N(CC2CCC2)CC[C@]314,-17.0,-2.0,0.3,.,
COC(=O)C1=C(c2ccc(F)cc2OCc2ccccc2)C[C@@H]2CC[C@H]1N2C(=O)NCCN1CCOCC1,3.3,-1.3,-11.5,.,
Cc1cc(O)c2c(c1)C(=O)C13C(=C2O)C(=O)[C@H]2[C@@H](O)[C@@H]1[C@H]1[C@H](O)[C@@H]3C(=O)C3=C(O)c4c(O)cc(C)cc4C(=O)C312 (stereo not given in full),-13.0,67.4*,28.8,.,
O=C(CCCc1ccccc1)NCCc1cnc[nH]1,-13.1,2.8,-5.6,-11.4,
O=[N+]([O-])/C=C/c1c(Cl)cccc1Cl,-11.0,0.0,101.3*,.,
CCCc1cc(=O)oc2cc(OCC(=O)N3CCC(C(=O)O)(c4ccccc4)CC3)ccc12,40.6*,-5.2,10.0,12.5,
CCN1CCN(Cc2cccnc2)CC1,1.8,-0.7,-9.7,-0.9,
CCOc1cc2c(cc1OCC)-n1cccc1C(c1cccc(F)c1)NC2 (stereo not given),1.1,-4.4,16.4,1.1,
COc1cc(/C=C(/C)[N+](=O)[O-])ccc1OCc1ccccc1Cl,1.2,28.9,51.8,30.0*,
Clc1ccc(OCC#CCN2CCOCC2)cc1,0.2,-7.0,6.9,1.1,
O=C(Nc1nc(-c2ccccc2)c(-c2ccccc2)s1)c1ccc(S(=O)(=O)N(CCCl)CCCl)cc1,16.6,-4.8,-16.2,-7.1,
C=CCn1c(O)c(C(CC)=Nc2ccc(N(CC)CC)cc2)c(=O)[nH]c1=O,-4.8,-2.8,-4.4,28.8*,
Oc1cc2c(cc1O)[C@H]1c3ccccc3CN[C@@H]1CC2,.,.,.,89.5*,
O=C(N/N=C/c1c(O)n(Cc2ccccc2)c(=O)[nH]c1=O)c1ccccc1O,41.0*,-5.5,-27.0,13.0,
CCCCCCC(=O)c1c(O)n(-c2ccc(OC)cc2)c(=O)[nH]c1=O (tested in a mixture with another compound),3.5,-2.3,-13.7,3.1,
NC(=O)Cn1cc(C=C2C(=O)NC(=O)NC2=O)c2ccccc21,-6.5,2.8,16.8,28.6*,
COc1cc2c(cc1O)C[C@H]1NCCc3cc4c(c-2c31)OCO4,24.5*,23.3,32.9,10.3,
COC(=O)C1=C(c2ccc(F)cc2OCc2ccccc2)C[C@@H]2CC[C@H]1N2C(=O)NCCc1ccc(F)cc1,-11.0,-1.4,16.9,.,
COc1ccccc1N1C(=O)NC(=O)/C(=C/c2ccc([N+](=O)[O-])s2)C1=O,.,8.5,72.1*,6.3,
NC(N)=Nc1ccc2[nH]c3c(c2c1)C[C@@]1(O)[C@H]2Cc4ccc(O)c5c4[C@@]1(CCN2CC1CC1)[C@H]3O5,-7.1,0.7,96.6*,.,
COc1ccc(N2C(=O)NC(=O)/C(=C/c3ccc([N+](=O)[O-])s3)C2=O)cc1,-32.0,5.1,55.9,4.5,
COC(=O)C1=C(c2ccc(F)cc2F)C[C@@H]2CC[C@H]1N2C(=O)N1CCC(O)CC1,-0.9,-7.1,0.9,.,
COc1cccc(NC2=NCCCS2)c1,-0.6,-4.9,-7.7,-4.0,
C[C@H]1CCC/C=C/[C@@H]2C[C@H](O)C[C@H]2[C@H](O)/C=C/C(=O)O1,-5.5,-6.5,14.1,.,
CCn1nc(-c2cccs2)nc2c(=O)n(C)c(=O)nc1-2,-120.0,-30.5,107.1*,.,
COc1ccc(CN2C(=O)NC(=O)/C(=C/c3ccc([N+](=O)[O-])s3)C2=O)cc1,-21.9,13.2,67.4*,-8.4,
